In paper PMC4186687 (Molecular Pharmaceutics, 2014):

Legend:
SK-OV-3 cells [1] = experiment: Confocal microscopy on live cells; format: cell-based, human; settings: F′-PEpYLGLD 5 μM with or without [W5R4C]–SeNPs 50 μM, SK-OV-3, 2 h, 37 °C
In short: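 SK-OV-3 cells, maintained in EMEM with 10% FBS and 1% penicillin–streptomycin at 37 °C under 5% CO2, were grown overnight on coverslips (1 × 10^5 cells per well). Fluorescein-labelled peptide (5 μM), alone or with peptide-capped selenium nanoparticles (50 μM), was added in opti-MEM for 2 h at 37 °C. Slides were washed and nuclei were DAPI-stained. Fluorescence intensity was compared with probe alone, in triplicate.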

SK-OV-3 cells [2] = experiment: Flow cytometry uptake with endocytic inhibitors; format: cell-based, human; settings: F′-PEpYLGLD:[W5R4C]–SeNPs 1:10, SK-OV-3, 2 h, 37 °C, n = 3

| Compound | effect on uptake of F′-PEpYLGLD loaded [W5R4C]–SeNPs (in words) (SK-OV-3 cells [2]) | further results |
| --- | --- | --- |
| F′-PEpYLGLD | – | intracellular fluorescence of F′-PEpYLGLD (confocal microscopy) (SK-OV-3 cells [1]): No green fluorescence |
| [N-]=[N+]=[N-].[Na+] [sodium azide] | did not alter | – |
| methyl-β-cyclodextrin | did not significantly decrease | – |
| CCN(CC)CCCC(C)Nc1ccnc2cc(Cl)ccc12 (stereo not shown) [chloroquine] | did not significantly decrease | – |
| CN(C)CCCN1c2ccccc2Sc2ccc(Cl)cc21 [chlorpromazine] | did not significantly decrease | – |
| C[C@@H]1[C@H](O)[C@@H](C)/C=C/C=C/CC/C=C/C=C/C=C/C=C/C(O[C@H]2O[C@H](C)[C@@H](O)[C@H](N)[C@@H]2O)CC2O[C@](O)(CC(O)C(O)CCC(O)CC(O)CC(O)CC(=O)O[C@H]1C)CC(O)C2C(=O)O (stereo partly shown) [nystatin] | – | inhibition of uptake of F′-PEpYLGLD loaded [W5R4C]–SeNPs (SK-OV-3 cells [2]): 52% |
| CCN(c1nc(N)c(C(=O)N=C(N)N)nc1Cl)C(C)C [EIA, 5-(N-ethyl-N-isopropyl)-amiloride] | – | inhibition of uptake of F′-PEpYLGLD loaded [W5R4C]–SeNPs (SK-OV-3 cells [2]): 40% |
